We go through 21 compounds from ChEMBL document CHEMBL2311437, “Synthesis, molecular docking and evaluation of thiazolyl-pyrazoline derivatives containing benzodioxole as potential anticancer agents” (Bioorg Med Chem, 2013).

The subject of assay [1] is MCF7. Description: Antiproliferative activity against human MCF7 cells after 48 hrs by MTT assay. Type of assay: functional, cell-based. As to conditions: MCF7, 48 h. Background: Tetrazolium assays rely on reduction of a dye to a coloured formazan, in cell work by metabolically active cells.
Assay [2] is described as follows: Antiproliferative activity against mouse B16/F10 cells after 48 hrs by MTT assay. Type of assay: functional, cell-based. As to conditions: B16-F10, 48 h. A digest of the protocol: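 Cells seeded 7×10^3/well, grown 24 h, then exposed 48 h to compounds at final 0.1–100 µg/mL. MTT (5 mg/mL in PBS) added for 4 h, then 10% SDS in 0.01 N HCl, 18 h at 37 °C. Absorbance read at 570 nm. Survival given as % of untreated cells. IC50 taken from replicates of 6 wells over at least three independent experiments.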

For assay [3], the target named is Receptor tyrosine-protein kinase erbB-2 (Homo sapiens, UniProt P04626). Kind of assay: Inhibition of human HER2 cytoplasmic domain (amino acids 676 to 1245) expressed in Sf9 cells by DELFIA time resolved fluorometry. A digest of the protocol: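 His6-tagged HER-2 was expressed in Sf-9 cells (3-day infection) and Ni-NTA purified at 4 °C. Assay measures autophosphorylation. Compound in 25 mM HEPES pH 7.4 (DMSO <0.1%) preincubated 10 min at RT with 12.5 ng enzyme. Then buffer (MnCl2, Na3VO4, DTT) and 0.1 mM ATP-50 mM MgCl2 (stock mix) added for 1 h. Readout: europium anti-phosphotyrosine, 1 h, ex 340/em 615 nm. IC50 from eight-concentration inhibition curves.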
Receptor tyrosine-protein kinase erbB-2, sequence (P04626 whole entry, the tested form may be a part): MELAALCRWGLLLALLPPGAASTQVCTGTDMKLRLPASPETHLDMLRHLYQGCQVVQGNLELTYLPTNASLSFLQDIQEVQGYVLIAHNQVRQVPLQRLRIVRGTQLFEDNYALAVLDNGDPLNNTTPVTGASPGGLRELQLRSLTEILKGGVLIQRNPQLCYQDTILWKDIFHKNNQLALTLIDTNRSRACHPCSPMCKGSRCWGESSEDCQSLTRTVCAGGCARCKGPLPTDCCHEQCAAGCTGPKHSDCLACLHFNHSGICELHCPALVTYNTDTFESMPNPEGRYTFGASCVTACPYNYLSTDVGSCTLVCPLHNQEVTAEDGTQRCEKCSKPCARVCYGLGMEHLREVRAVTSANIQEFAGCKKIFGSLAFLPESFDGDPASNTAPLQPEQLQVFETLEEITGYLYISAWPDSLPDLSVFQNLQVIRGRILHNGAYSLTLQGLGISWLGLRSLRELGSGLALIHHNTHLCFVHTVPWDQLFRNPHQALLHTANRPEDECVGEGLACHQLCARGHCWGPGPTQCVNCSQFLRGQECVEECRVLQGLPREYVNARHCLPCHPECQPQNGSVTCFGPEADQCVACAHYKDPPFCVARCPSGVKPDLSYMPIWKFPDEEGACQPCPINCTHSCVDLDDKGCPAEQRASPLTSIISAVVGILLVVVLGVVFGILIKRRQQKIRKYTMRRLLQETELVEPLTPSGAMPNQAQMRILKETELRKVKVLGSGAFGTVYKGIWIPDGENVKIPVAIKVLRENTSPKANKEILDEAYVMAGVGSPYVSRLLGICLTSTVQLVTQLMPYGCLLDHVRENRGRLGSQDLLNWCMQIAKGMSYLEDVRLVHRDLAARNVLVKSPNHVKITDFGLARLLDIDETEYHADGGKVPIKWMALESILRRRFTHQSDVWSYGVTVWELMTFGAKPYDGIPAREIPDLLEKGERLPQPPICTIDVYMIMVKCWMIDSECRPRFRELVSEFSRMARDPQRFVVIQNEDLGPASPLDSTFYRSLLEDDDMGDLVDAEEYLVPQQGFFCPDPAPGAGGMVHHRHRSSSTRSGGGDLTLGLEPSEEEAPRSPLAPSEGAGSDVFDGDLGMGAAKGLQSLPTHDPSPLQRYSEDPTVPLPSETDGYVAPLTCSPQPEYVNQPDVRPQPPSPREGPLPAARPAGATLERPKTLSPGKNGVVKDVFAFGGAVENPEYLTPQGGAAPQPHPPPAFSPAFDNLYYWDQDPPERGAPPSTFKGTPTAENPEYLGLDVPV

The test system of assay [4] is MCF7. Kind of assay: Induction of apoptosis in human MCF7 cells assessed as increase in cleaved caspase 3 levels after 24 hrs by Western blotting method. Type of assay: functional, cell-based. A digest of the protocol: (§1)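 Cells treated 24 h, harvested and lysed in Tris pH 7.5/NaCl/NP-40 buffer with phosphatase and protease inhibitors. Protein quantified by BCA. Separation by 10% SDS–PAGE, transfer to PVDF, blocking in 5% milk 2 h at RT. Probed overnight at 4 °C with anti-HER-2 or anti-cleaved caspase 3, then HRP secondary antibody.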

Assay [5] has as its system B16-F10. Description: Induction of apoptosis in mouse B16/F10 cells assessed as increase in cleaved caspase 3 levels after 24 hrs by Western blotting method. In kind it is functional, cell-based. The method in brief: as §1
Assay [6] deals with Receptor tyrosine-protein kinase erbB-2 (Mus musculus) (UniProt P70424). Kind of assay: Inhibition of HER2 in mouse B16/F10 cells assessed as down regulation of HEr2 protein levels after 24 hrs by Western blotting method. Type of assay: cell-based. A digest of the protocol:
as §1
In general terms: In western blotting, separated proteins are transferred to a membrane and probed.

Receptor tyrosine-protein kinase erbB-2 (Mus musculus), sequence (P70424 whole entry): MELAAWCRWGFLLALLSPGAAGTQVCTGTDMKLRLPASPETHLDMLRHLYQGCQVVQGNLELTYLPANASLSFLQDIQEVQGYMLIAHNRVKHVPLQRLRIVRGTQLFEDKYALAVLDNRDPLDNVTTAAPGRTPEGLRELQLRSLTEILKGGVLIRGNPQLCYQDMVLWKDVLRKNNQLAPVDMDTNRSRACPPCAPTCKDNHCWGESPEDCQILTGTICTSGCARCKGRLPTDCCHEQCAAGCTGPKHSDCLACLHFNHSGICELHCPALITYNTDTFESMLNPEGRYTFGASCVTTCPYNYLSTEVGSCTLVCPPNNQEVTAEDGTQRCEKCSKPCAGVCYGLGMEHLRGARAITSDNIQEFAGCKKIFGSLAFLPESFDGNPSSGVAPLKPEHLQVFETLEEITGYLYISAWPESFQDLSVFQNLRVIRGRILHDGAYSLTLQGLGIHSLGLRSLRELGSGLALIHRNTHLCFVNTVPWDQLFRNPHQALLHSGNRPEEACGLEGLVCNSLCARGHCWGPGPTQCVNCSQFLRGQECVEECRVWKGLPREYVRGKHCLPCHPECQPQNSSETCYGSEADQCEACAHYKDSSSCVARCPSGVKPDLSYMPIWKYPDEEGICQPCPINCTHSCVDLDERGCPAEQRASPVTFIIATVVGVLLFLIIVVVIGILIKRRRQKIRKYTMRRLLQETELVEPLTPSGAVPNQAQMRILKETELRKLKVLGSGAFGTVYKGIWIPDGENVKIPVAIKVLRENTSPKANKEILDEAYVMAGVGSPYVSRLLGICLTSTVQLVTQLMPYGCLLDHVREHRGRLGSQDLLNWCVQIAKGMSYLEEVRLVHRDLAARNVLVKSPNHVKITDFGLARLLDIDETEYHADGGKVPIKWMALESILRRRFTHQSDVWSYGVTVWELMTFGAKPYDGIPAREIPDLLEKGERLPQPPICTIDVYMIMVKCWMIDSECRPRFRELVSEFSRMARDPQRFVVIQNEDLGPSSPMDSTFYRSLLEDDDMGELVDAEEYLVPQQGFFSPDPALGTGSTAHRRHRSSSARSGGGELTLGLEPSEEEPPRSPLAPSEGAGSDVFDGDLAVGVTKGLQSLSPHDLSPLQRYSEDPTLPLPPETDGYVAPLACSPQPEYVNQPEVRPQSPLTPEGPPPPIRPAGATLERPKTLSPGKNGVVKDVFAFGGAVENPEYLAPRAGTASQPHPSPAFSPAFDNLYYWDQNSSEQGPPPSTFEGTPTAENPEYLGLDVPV

One may read the IC50 as the midpoint of a concentration-inhibition curve. Regarding `COc1ccc(-c2csc(N3N=C(c4ccc(C)cc4)CC3c3ccc4c(c3)OCCO4)n2)cc1` (stereo not given), the concentration for half-maximal inhibition (IC50) in assay [1] came to 2680 nM; in assay [2] it was 2870 nM.

On to `COc1ccc(-c2csc(N3N=C(c4ccc(F)cc4)CC3c3ccc4c(c3)OCO4)n2)cc1` (stereo not given), for which the results for the concentration for half-maximal inhibition (IC50) in assay [1] and in assay [2] were 3650 nM and 3980 nM, respectively.

On to `COc1ccc(-c2csc(N3N=C(c4ccc(Br)cc4)CC3c3ccc4c(c3)OCO4)n2)cc1` (stereo not given), for which the IC50 in assay [3] worked out at 850 nM; in assay [1] it was 270 nM; in assay [2] it was 320 nM.

Turning to `C#Cc1cccc(Nc2ncnc3cc(OCCOC)c(OCCOC)cc23)c1` [ERLOTINIB], the 50% inhibitory concentration (IC50) in assay [2] is 50 nM.

`COc1ccc(-c2csc(N3N=C(c4ccc(Cl)cc4)CC3c3ccc4c(c3)OCO4)n2)cc1` (stereo not given): the IC50 in assay [1] is 2410 nM; in assay [2], 2320 nM.

On to `Clc1ccc(C2=NN(c3nc(-c4ccc(Br)cc4)cs3)C(c3ccc4c(c3)OCO4)C2)cc1` (stereo not given), for which the IC50 in assay [3] is 2380 nM; in assay [1], 1720 nM; in assay [2], 1510 nM.

For the compound `COc1ccc(C2=NN(c3nc(-c4ccc(OC)cc4)cs3)C(c3ccc4c(c3)OCO4)C2)cc1` (stereo not given), the half-inhibitory concentration (IC50) came to 2730 nM in assay [1] and 2670 nM in assay [2].

Consider `COc1ccc(C2=NN(c3nc(-c4ccc(Br)cc4)cs3)C(c3ccc4c(c3)OCO4)C2)cc1` (stereo not given), for which the values for the half-maximal inhibitory concentration (IC50) in assay [1] and in assay [2] were 2470 nM and 2540 nM, respectively.

With `COc1ccc(C2=NN(c3nc(-c4ccc(Br)cc4)cs3)C(c3ccc4c(c3)OCCO4)C2)cc1` (stereo not given), the half-inhibitory concentration (IC50) in assay [1] came out at 2540 nM; in assay [2] it was 2520 nM.

In the case of `Clc1ccc(C2=NN(c3nc(-c4ccc(Br)cc4)cs3)C(c3ccc4c(c3)OCCO4)C2)cc1` (stereo not given), the values for the IC50 in assay [1] and in assay [2] were 2230 nM and 2150 nM, respectively.

Take `COc1ccc(-c2csc(N3N=C(c4ccc(C)cc4)CC3c3ccc4c(c3)OCO4)n2)cc1` (stereo not given): the results for the half-inhibitory concentration (IC50) in assay [1] and in assay [2] were 1430 nM and 1520 nM, respectively.

On to `Brc1ccc(C2=NN(c3nc(-c4ccc(Br)cc4)cs3)C(c3ccc4c(c3)OCO4)C2)cc1` (stereo not given), for which the IC50 stood at 180 nM in assay [3], 90 nM in assay [1] and 120 nM in assay [2]. In addition, the Activity result in assay [4] and in assay [5] was “Dose-dependent effect” throughout. Further, the inhibition result in assay [6] was “Dose-dependent effect”.

`COc1ccc(-c2csc(N3N=C(c4ccc(Cl)cc4)CC3c3ccc4c(c3)OCCO4)n2)cc1` (stereo not given): the figures for the half-inhibitory concentration (IC50) in assay [1] and in assay [2] were 3030 nM and 3120 nM, respectively.

`COc1ccc(-c2csc(N3N=C(c4ccc(Br)cc4)CC3c3ccc4c(c3)OCCO4)n2)cc1` (stereo not given): the IC50 in assay [3] amounted to 1320 nM; in assay [1], 870 nM; in assay [2] it was 1120 nM.

As to `Cc1ccc(C2=NN(c3nc(-c4ccc(Br)cc4)cs3)C(c3ccc4c(c3)OCO4)C2)cc1` (stereo not given), the values for the IC50 in assay [3], in assay [1] and in assay [2] were 2230 nM, 1410 nM and 1390 nM, respectively.

As for `Fc1ccc(C2=NN(c3nc(-c4ccc(Br)cc4)cs3)C(c3ccc4c(c3)OCO4)C2)cc1` (stereo not given), the results for the concentration for half-maximal inhibition (IC50) in assay [1] and in assay [2] were 3430 nM and 3810 nM, respectively.

`Cc1ccc(C2=NN(c3nc(-c4ccc(Br)cc4)cs3)C(c3ccc4c(c3)OCCO4)C2)cc1` (stereo not given): the concentration for half-maximal inhibition (IC50) in assay [1] turned out to be 1590 nM; in assay [2], 1680 nM.

With `COc1ccc(C2=NN(c3nc(-c4ccc(OC)cc4)cs3)C(c3ccc4c(c3)OCCO4)C2)cc1` (stereo not given), the half-inhibitory concentration (IC50) in assay [1] amounted to 2730 nM; in assay [2] it was 3010 nM.

Regarding `Fc1ccc(C2=NN(c3nc(-c4ccc(Br)cc4)cs3)C(c3ccc4c(c3)OCCO4)C2)cc1` (stereo not given), the concentration for half-maximal inhibition (IC50) in assay [1] is 4200 nM; in assay [2] it was 4110 nM.

Turning to `Brc1ccc(C2=NN(c3nc(-c4ccc(Br)cc4)cs3)C(c3ccc4c(c3)OCCO4)C2)cc1` (stereo not given), the figures for the concentration for half-maximal inhibition (IC50) in assay [3], in assay [1] and in assay [2] were 460 nM, 320 nM and 430 nM, respectively.

`COc1ccc(-c2csc(N3N=C(c4ccc(F)cc4)CC3c3ccc4c(c3)OCCO4)n2)cc1` (stereo not given): the IC50 in assay [1] is 4530 nM; in assay [2], 4430 nM.
